Active and inactive are the calls of the source. The rule behind the calls is not given here.
Key:
[1] = system: NCI-H460; test: Antimitotic activity against human NCI-H460 cells assessed as inhibition of cell proliferation incubated for 72 hrs by Alamar blue based fluorescence spectrophotometric analysis; type: functional; settings: NCI-H460, 72 h
In short: (§1)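 Cancer cell lines were cultured per supplier instructions and exposed to various inhibitor concentrations for 72 h. Growth was read as Alamar blue conversion by fluorescence. EC50 (50% growth inhibition) was extrapolated from the dose-response curve fit.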

[2] = system: Granta-519; test: Antimitotic activity against human Granta-519 cells assessed as inhibition of cell proliferation incubated for 72 hrs by Alamar blue based fluorescence spectrophotometric analysis; type: functional; settings: Granta-519, 72 h; in short: as §1
[3] = system: HL-60; test: Antimitotic activity against human HL-60 cells assessed as inhibition of cell proliferation incubated for 72 hrs by Alamar blue based fluorescence spectrophotometric analysis; type: functional; settings: HL-60, 72 h; in short: as §1
[4] = system: THP-1; test: Antimitotic activity against human THP-1 cells assessed as inhibition of cell proliferation incubated for 72 hrs by Alamar blue based fluorescence spectrophotometric analysis; type: functional; settings: THP-1, 72 h; in short: as §1
[5] = system: Raji; test: Antimitotic activity against human Raji cells assessed as inhibition of cell proliferation incubated for 72 hrs by Alamar blue based fluorescence spectrophotometric analysis; type: functional; in short: as §1
[6] = system: NCI-H460; test: Antimitotic activity against human NCI-H460 cells assessed as histone H3 phosphoserine 10 level at 100 nmol/L incubated for 24 hrs by immunofluorescence analysis; type: functional, cell-based
In short: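 NCI-H460 cells on chamber slides were treated next day for 24 h with inhibitor or 0.1% DMSO vehicle. They were fixed and permeabilized with 4% formaldehyde/Triton X-100 for 5 min at RT, then stained with anti-tubulin and anti-phospho-Ser10 histone H3 (1:500 in PBS/2% BSA) plus DAPI 0.05 µg/mL. Imaged by fluorescence microscopy.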

[7] = Cmax in Wistar rat at 10 mg/kg, iv by HPLC-MS/MS analysis; type: ADME, organism-based; settings: in vivo
In short: (§2)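 Male Wistar Crl:WI (Han) rats, n = 4, given a single 5-min i.v. infusion. BI 6727 measured in EDTA plasma at various times after the infusion started, by HPLC-MS/MS with internal standard. Parameters came from noncompartmental analysis. Terminal half-life was taken from the last two time points after i.v. dosing.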

[8] = AUC (0 to infinity) in Wistar rat at 10 mg/kg, iv by HPLC-MS/MS analysis; type: ADME, organism-based; settings: in vivo
In short: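 Single i.v. dose: male Wistar rats (n=4) by 5-min infusion, female nude mice (n=3). EDTA plasma was sampled at various times and extracted with internal standard, NaOH, methanol/formic acid and acetonitrile. Analysis by LC-MS/MS (ESI+, C18, ammonium acetate pH 4.0/acetonitrile gradient). Noncompartmental parameters; AUC by trapezoidal rule.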

[9] = Volume of distribution at steady state in Wistar rat at 10 mg/kg, iv by HPLC-MS/MS analysis; type: ADME, organism-based; settings: in vivo, read-out: Vdss; in short: as §2
[10] = Cmax in Wistar rat at 30 mg/kg, po by HPLC-MS/MS analysis; type: ADME, organism-based; settings: in vivo
In short: (§3)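 Single oral gavage of BI 6727 suspended in 0.5% hydroxyethyl-cellulose (10 mL/kg) to female nude mice or male Wistar rats. EDTA plasma levels measured over time by HPLC-MS/MS with internal standard. AUC0-24 by trapezoidal rule. Parameters from noncompartmental analysis.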

[11] = Tmax in Wistar rat at 30 mg/kg, po by HPLC-MS/MS analysis; type: ADME, organism-based; settings: in vivo; in short: as §3
[12] = Volume of distribution at steady state in BomTac:NMRI-Foxn1nu mouse at 35 mg/kg, iv by HPLC-MS/MS analysis; type: ADME, organism-based; settings: in vivo, read-out: Vdss
In short: (§4)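 Female nude mice, n = 3, single i.v. dose (vehicle 0.1 N HCl diluted with 0.9% NaCl, 10 mL/kg). BI 6727 measured in EDTA plasma at several times by HPLC-MS/MS with internal standard. Parameters came from noncompartmental analysis. Terminal half-life was taken from the last two time points after i.v. dosing.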

[13] = Half life in BomTac:NMRI-Foxn1nu mouse at 35 mg/kg, iv by HPLC-MS/MS analysis; type: ADME, organism-based; settings: in vivo; in short: as §4
[14] = Cmax in BomTac:NMRI-Foxn1nu mouse at 50 mg/kg, po by HPLC-MS/MS analysis; type: ADME, organism-based; settings: in vivo; in short: as §3
[15] = Oral bioavailability in dog by HPLC-MS/MS analysis; type: ADME, organism-based, Canis lupus familiaris; settings: in vivo
[16] = system: HCT-116; test: Antitumor activity against human HCT-116 cells xenografted in BomTac:NMRI-Foxn1nu mouse assessed as T/C at 25 mg/kg, po administered twice a week upto 6 weeks relative to control; type: functional
In short: (§5)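 Female nude mice bore s.c. HCT 116 (2×10^6 cells), NCI-H460 (1×10^6 cells) or serially transplanted CXB1 tumor pieces. At ~50–100 mm³, mice were randomized into groups of 10 and dosed i.v. (0.1 N HCl/saline) or by gavage (0.5% hydroxyethyl-cellulose) at 10 mL/kg. Calipers read thrice weekly, volume = length×width²×π/6. T/C from median volumes on the last day.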

[17] = system: NCI-H460; test: Antitumor activity against human NCI-H460 cells xenografted in BomTac:NMRI-Foxn1nu mouse assessed as T/C at 70 mg/kg, po administered once a week upto 6 weeks relative to control; type: functional; in short: as §5
[18] = system: NCI-H460; test: Antitumor activity against human NCI-H460 cells xenografted in BomTac:NMRI-Foxn1nu mouse assessed as T/C at 10 mg/kg, po administered daily upto 6 weeks relative to control; type: functional; in short: as §5
[19] = AUC (0 to 24 hrs) in human HCT-116 cells xenografted in BomTac:NMRI-Foxn1nu mouse at 20 mg/kg, iv administered twice a week upto 6 weeks by HPLC-MS/MS analysis; type: ADME, organism-based; settings: in vivo, 1008 h
[20] = AUC (0 to 24 hrs) in human HCT-116 cells xenografted in BomTac:NMRI-Foxn1nu mouse at 15 mg/kg, iv administered twice a week upto 6 weeks by HPLC-MS/MS analysis; type: ADME, organism-based; settings: in vivo, 1008 h
[21] = AUC (0 to 24 hrs) in human HCT-116 cells xenografted in BomTac:NMRI-Foxn1nu mouse at 30 mg/kg, iv administered once a week upto 6 weeks by HPLC-MS/MS analysis; type: ADME, organism-based; settings: in vivo, 1008 h
[22] = AUC (0 to 24 hrs) in human HCT-116 cells xenografted in BomTac:NMRI-Foxn1nu mouse at 25 mg/kg, po administered twice a week upto 6 weeks by HPLC-MS/MS analysis; type: ADME, organism-based; settings: in vivo, 1008 h
[23] = AUC (0 to 24 hrs) in human HCT-116 cells xenografted in BomTac:NMRI-Foxn1nu mouse at 7 mg/kg, po administered daily upto 6 weeks by HPLC-MS/MS analysis; type: ADME, organism-based; settings: in vivo, 1008 h
[24] = AUC (0 to 24 hrs) in human NCI-H460 cells xenografted in BomTac:NMRI-Foxn1nu mouse at 70 mg/kg, po administered once a week upto 6 weeks by HPLC-MS/MS analysis; type: ADME, organism-based; settings: in vivo, 1008 h
[25] = system: HCT-116; test: Antitumor activity against human HCT-116 cells xenografted in BomTac:NMRI-Foxn1nu mouse assessed as tumor growth delay at 15 mg/kg, iv administered twice a week on consecutive days; type: functional, organism-based; settings: time 7.0 day; in short: as §5
[26] = system: HCT-116; test: Antitumor activity against human HCT-116 cells xenografted in BomTac:NMRI-Foxn1nu mouse assessed as tumor growth delay at 20 mg/kg, iv administered twice a week on consecutive days; type: functional, organism-based; in short: as §5

- EC50 [1]: 21 nM
- EC50 [3]: 32 nM
- EC50 [4]: 36 nM
- EC50 [5]: 37 nM
- Cmax [7]: 11.9 µM
- AUC(0-inf) [8]: 30 µM·h
- Vd [9]: 22 L/kg
- Cmax [10]: 2.2 µM
- Tmax [11]: 6.7 h
- Vd [12]: 7.6 L/kg
- half-life [13]: 46 h
- Cmax [14]: 5.7 µM
- bioavailability [15]: 53%
- AUC [19]: 66 µM·h
- AUC [20]: 37 µM·h
- AUC [21]: 52 µM·h
- AUC [22]: 43 µM·h
- AUC [23]: 44 µM·h
- AUC [24]: 58 µM·h
Compound: CC[C@@H]1C(=O)N(C)c2cnc(Nc3ccc(C(=O)N[C@H]4CC[C@H](N5CCN(CC6CC6)CC5)CC4)cc3OC)nc2N1C(C)C [VOLASERTIB]
- EC50 [2]: 15 nM
- Activity [6]: Active
- T/C [16]: 2%
- T/C [17]: 20%
- T/C [18]: 6%
- Activity [25]: Active
- Activity [26]: Active
